Bioassay records: PubChem, The Scripps Research Institute Molecular Screening Center
Only some compounds are listed: those with a hit (about 4.6% of all), similar ones and a draw of the others.
TAAR1 antagonist – antagonists of human TAAR1 | Q96RJ0 | CHO RD-HGA16 TAAR1, Fluo-8 calcium fluorescence, antagonist | inhibition, % at 3 µM | hit rate 1.5% among 360,000 | AID 624466;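 active means inhibition above a per-plate cutoff, the mean inhibition of test compounds on that plate plus 3 SD, cut at about 49% in these data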
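Material: CHO RD-HGA16 cells bearing hTAAR1; compound dosing: one-point dosing, 3 µM nominal final; schedule: dye loading 75 min at 37 °C, then 30 min room temperature; measured by: calcium fluorescence with Fluo-8; control set: vehicle and agonist controls; replication: n of 1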
CHO parental Ca – counter-screen: ATP calcium response change in parental CHO cells; parental CHO-K1, ATP-induced calcium, Fluo-8 fluorescence; inhibition, % at 5.6 µM; hit rate 0.63% among 330,000; AID 463079;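 active means inhibition above that plate's mean sample inhibition plus 3 SD, cut at about 26% in these data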
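Material – parental CHO cells · Reagent – ATP stimulus · Compound – single nominal dose of 5.6 µM per compound · Detection – Fluo-8 fluorescence · Read-out basis – percent inhibition of calcium signal · Controls – ATP-challenged DMSO wells low, unchallenged DMSO wells high · Repeats – no replicates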
GPR7 antag – blocks human GPR7 receptor signaling; P48145; hit rate 1.1% among 290,000; inhibition, % at 4.4 µM; GPR7-expressing cells, fluorescence antagonist assay; in the data active means inhibition above about 16%, passing the limit was not always enough;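 further: cells stimulated with the agonist NPW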
Target sequence (P48145 whole entry, looked up): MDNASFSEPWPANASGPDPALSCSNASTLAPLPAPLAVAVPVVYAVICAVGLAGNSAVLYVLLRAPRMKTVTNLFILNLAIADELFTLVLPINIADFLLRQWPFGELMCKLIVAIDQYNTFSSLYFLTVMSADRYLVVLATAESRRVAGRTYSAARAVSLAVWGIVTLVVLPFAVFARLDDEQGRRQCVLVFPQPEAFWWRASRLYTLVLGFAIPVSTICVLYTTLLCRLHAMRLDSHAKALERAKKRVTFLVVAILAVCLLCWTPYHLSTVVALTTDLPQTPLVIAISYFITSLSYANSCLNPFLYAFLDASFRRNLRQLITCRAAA
OX1R antag-1 – antagonists of human orexin 1 receptor (OX1R) | inhibition, % at 6.6 µM | OX1R-expressing cells, FRET antagonist read-out | O43613 | hit rate 1.8% among 330,000; in the data active means inhibition mostly above about 38%, no sharp cut-off; inactive means mostly below about 40%
TAAR1 agonist – agonists of human TAAR1. Q96RJ0. CHO RD-HGA16 TAAR1, Fluo-8 calcium fluorescence; vehicle wells 0%, saturating PEA agonist 100%. activation, % at 3 µM. hit rate 0.99% among 360,000;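 active means activation above the mean activation of all test compounds in the run plus 3 SD, cut at about 38% in these data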
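Signal – calcium-sensitive Fluo-8 signal, excitation 470-495, emission 515-575 nm · System – RD-HGA16 (CHO) cells co-expressing Gα16 and hTAAR1 · Incubation – 17-24 h seeding, 75 min 37 °C dye, 30 min RT · Compound dosing – 3 µM single concentration · Repeats – no replicates (n 1)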
OX1R antag-2 – blocks the human orexin 1 receptor | O43613 | CHO/OX1R cells, Fluo-8 calcium fluorescence, orexin A | inhibition, % at 5 µM | hit rate 0.43% among 330,000 | AID 434989;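 active means inhibition above its plate's threshold, mean inhibition of all tested compounds on the plate plus 3 SD, cut at about 37% in these data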
Large screens that a line does not name were inactive.

O=C1C2C3C=CC(C4CC34)C2C(=O)N1/N=C/c1ccc(-c2ccc(Cl)cc2[N+](=O)[O-])o1 (stereo not given)	TAAR1 antagonist 52.3
N#Cc1cc(Nc2c(N)nc[nH]c2=O)c([N+](=O)[O-])cc1C#N	OX1R antag-1 48.1
COc1ccc(S(=O)(=O)N2CCOC2CNC(=O)C(=O)NCc2ccco2)cc1OC (stereo not given)	none
CN(CC(=O)Nc1ccc(Cl)c(C(F)(F)F)c1)C(=O)c1cc(=O)c2ccccc2o1	TAAR1 agonist 45 (no result: GPR7 antag)
O=C(/C=C/c1ccccc1)Nc1cccc(C(=O)NCc2ccccc2)c1	none (no result: CHO parental Ca, GPR7 antag, OX1R antag-1, OX1R antag-2)
O=C1/C(=C/c2cccs2)SC(=S)N1CCC(=O)N1CCCCC1CCO (stereo not given)	OX1R antag-1 48
COc1ccc(-c2cn3cc(Cl)ccc3n2)cc1OC	OX1R antag-1 45.3
FC(F)(F)c1nnc(N2CCN(c3ccc(Cl)cc3)CC2)s1	none
O=C(NCCc1ccccc1)c1ccc(-c2ccc(F)c(F)c2)c2ccoc12	none (no result: CHO parental Ca, GPR7 antag, OX1R antag-1, OX1R antag-2)
CCN(CC)S(=O)(=O)c1ccc(-c2ccc(S(=O)(=O)N(CC)CC)cc2)cc1	CHO parental Ca 41
O=C(O)CSCC(=O)N1CCN(c2ncnc3scc(-c4ccccc4)c23)CC1	none
CCC(CNc1cc(OC)cc2cccnc12)NC1CCCCC1 (stereo not given)	OX1R antag-1 58
CCNC(=S)N=Nc1c(O)[nH]c2ccc([N+](=O)[O-])cc12	OX1R antag-1 46
C[C@]12Cc3ccccc3C1CC1=N[C@@H](c3ccc(C(F)(F)F)cc3)O[C@@]13C[C@@H]2C(=O)N3Cc1ccncc1 (stereo not given in full)	none (no result: CHO parental Ca, GPR7 antag, OX1R antag-1, OX1R antag-2)
CCNC(=O)O/N=C1\CCCCC1c1ccc([N+](=O)[O-])cc1[N+](=O)[O-] (stereo not given)	OX1R antag-1 45.5
CC(=O)Nc1cccc(NC(=O)Cc2nc(-c3ccccc3)sc2-c2ccc(C)cc2)c1	OX1R antag-1 68
C[C@@H]1C=CCCO[C@]12C(=O)N(Cc1ccccc1C(F)(F)F)c1ccccc12	none (no result: CHO parental Ca, GPR7 antag, OX1R antag-1, OX1R antag-2)
Cn1c(-c2ccc([N+](=O)[O-])cc2)nc2ccccc21	OX1R antag-1 51
O=C(NNc1c(Cl)cc(Cl)cc1Cl)c1cccc([N+](=O)[O-])c1	CHO parental Ca 48.4
Oc1c(Cl)cc(Cl)cc1CNc1nccs1	none
O=[N+]([O-])c1ccc2c(c1)nc1n2CCCCC1	none
COc1ccccc1CNn1c(-c2cccc(C)c2)nc2ccccc2c1=O	OX1R antag-1 51
COc1ccccc1/C=C1\SC(=S)N(CCC(=O)N2CCCCC2CCO)C1=O (stereo not given)	none
Cc1ccccc1NS(=O)(=O)c1ccc(NC(=O)CSCc2ccc(Br)cc2)cc1	CHO parental Ca 31
O=C(NCCS(=O)(=O)NC1CCCC1)c1ccc(F)cc1	none (no result: GPR7 antag)
O=C(CCCn1c(=O)c2ccccc2n(CC(=O)N2CCN(c3ccccc3)CC2)c1=O)NCc1ccco1	none
CS(=O)(=O)O/N=C1\CCCCC1c1ccc([N+](=O)[O-])cc1[N+](=O)[O-] (stereo not given)	OX1R antag-1 49.4
Cc1nn(-c2ccccc2)c(C)c1NC(=O)COC(=O)CCOc1ccccc1	none (no result: GPR7 antag)
Cc1ccc([C@@H]2CC=C(C(=O)O)[C@H](c3ccc(Br)cc3)N2S(=O)(=O)c2ccc(C)cc2)cc1	OX1R antag-1 39 (no result: GPR7 antag)
